Measurements from PMC2669732 (Journal of Medicinal Chemistry, 2009).
Read-outs that look alike come from different tables or passages of the source.

Columns and labels:
EcIspF = molecular target: T1, EcIspF (Escherichia coli, UniProt P62617); assay: SPR binding assay with immobilized EcIspF; details: for fold weaker binding than CMP: SPR KD comparison; for ΔG: ΔG = −RT ln Kd
T1 sequence (P62617 1-159): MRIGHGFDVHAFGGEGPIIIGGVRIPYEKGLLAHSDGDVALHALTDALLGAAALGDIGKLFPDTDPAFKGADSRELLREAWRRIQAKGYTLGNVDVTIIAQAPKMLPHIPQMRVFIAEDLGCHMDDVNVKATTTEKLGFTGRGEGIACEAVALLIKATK
Outline: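 E. coli IspF expressed in BL21(DE3), >95% pure, amine-coupled to CM5 chip (diluted to ~100 μg/mL final in 10 mM acetate pH 5.5) to 4500–5500 RU. Ligand series 0.1 μM–10 mM run at 10 °C, 30 μL/min, in 50 mM sodium phosphate pH 7, 2 mM MgCl2, 0.005% P20. Each injection in triplicate with 40 min buffer regeneration. Blank-subtracted steady-state RU fit to 1:1 Langmuir model.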

E. coli LpxC = details: cited from earlier work
LpxC = details: cited from earlier work
[1] = Δg = ΔG/N, N = number of non-hydrogen atoms, Table 5

| Molecule | ΔG (EcIspF) [kcal/mol] | ligand efficiency (Δg) (EcIspF; [1]) [kJ·mol^−1/non-H atom] | ligand efficiency (Δg) (EcIspF) [kJ·mol^−1/non-H atom] | other results |
| --- | --- | --- | --- | --- |
| Nc1ccn([C@H]2O[C@@H](CO)[C@H]3OP(=O)(O)O[C@H]32)c(=O)n1 (mixture of isomers) [Compound 6] |  |  |  | fold weaker binding than CMP (EcIspF): about 20 fold |
| Nc1ccn(CC(CO)OCP(=O)(O)O)c(=O)n1.O.O (stereo in doubt) [CDV, [(2R)-1-(4-amino-2-oxo-pyrimidin-1-yl)-3-hydroxy-propan-2-yl] oxymethylphosphonic acid] | -1.81 | −0.42 |  |  |
| O=C(O)C1COC(c2ccccc2)=N1 (stereo not shown) [4,5 dihydro-2-phenyloxazole-4-carboxylic acid] |  |  |  | IC50 (E. coli LpxC): > 400 µM |
| Nc1ccn([C@@H]2O[C@H](COP(=O)(O)O)[C@@H](O)[C@@H]2O)c(=O)n1 [AraCMP] | -2.23 | −0.44 |  | fold weaker binding than CMP (EcIspF): 20 fold |
| Nc1ccn([C@@H]2O[C@H](COP(=O)(O)O)[C@@H](O)[C@H]2O)c(=O)n1 [CMP] | -3.941 | −0.79 | −0.79 |  |
| Nc1ccn([C@@H]2O[C@@H]3COP(=O)(O)O[C@H]3[C@H]2O)c(=O)n1 [Compound 7] | -3.929 | −0.82 |  |  |
| N[C@@H](Cc1c[nH]c2ccccc12)C(=O)NO [Compound 13, 2-amino-N-hydroxy-3-(1H-indol-3-yl)-propionimidic acid] |  | −2.04 | −2.04 |  |
| Nc1nc(=O)n([C@@H]2O[C@H](CO)[C@@H](O)[C@H]2O)cc1F [FLUC] | -3.489 | −0.81 | −0.81 |  |
| CC(=O)N[C@H]1[C@@H](OP(=O)(O)OP(=O)(O)OC[C@H]2O[C@@H](n3ccc(=O)[nH]c3=O)[C@H](O)[C@@H]2O)O[C@H](CO)[C@@H](O)[C@@H]1O [UDP-GlcNAc] |  |  |  | Km (LpxC; substrate of LpxC): > 20000 µM |
| UDP-3-acyl-GlcNAc |  |  |  | Km (LpxC; natural substrate of LpxC): 2.1 µM |
